Only some compounds are listed: those with a hit (about 9.8% of all), similar ones and a draw of the others.
m-calpain inh: calpain II (pig) inhibition | purified calpain II, fluorogenic peptide substrate, 30 min | inhibition, % at 16 µM | hit rate 0.37% among 220,000 | AID 1236;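 active = inhibition above about 50%, limit read from the data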
WT yeast gro inh: growth inhibition of WT yeast, mitochondrial fusion screen; inhibition, % at 10 µM; AID 1362; mitochondrial fusion phenotypic screen, WT strain; hit rate 2.1% among 190,000; in the data active = inhibition above about 58%; tested in S. cerevisiae
L major viab: reduces viability of Leishmania major promastigotes; AID 1063; hit rate 9% among 200,000; inhibition, % at 10 µM; resazurin fluorescence viability; in the data active = inhibition above about 50%;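 also: promastigotes grown with compound for 44 hours at 28 °C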
Rad51 HR inh: blocks human Rad51 in homologous recombination; hRad51 DNA strand exchange, fluorescence dequenching; inhibition, % at 10 µM; hit rate 0.085% among 200,000;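 active = inhibition above 40% at the single screening dose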
Target sequence (Q06609 whole entry, looked up): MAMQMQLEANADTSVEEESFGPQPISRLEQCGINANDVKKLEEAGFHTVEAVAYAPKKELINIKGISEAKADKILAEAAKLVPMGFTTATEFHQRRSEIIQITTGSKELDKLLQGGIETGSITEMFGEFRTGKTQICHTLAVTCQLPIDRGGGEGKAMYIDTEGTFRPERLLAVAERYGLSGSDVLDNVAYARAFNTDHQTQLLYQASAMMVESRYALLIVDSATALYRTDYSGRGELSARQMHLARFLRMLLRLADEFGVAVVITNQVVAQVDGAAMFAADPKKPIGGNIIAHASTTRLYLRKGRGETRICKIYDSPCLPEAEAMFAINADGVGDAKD
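Test system: preformed human Rad51 ssDNA filaments; also added: Donor/quencher-labelled 47-bp dsDNA substrate; doses: 10 µM final, single point; times: 37 °C 15-min filament assembly, 30-min compound preincubation, 15-min exchange; detection: FRET fluorescence dequenching, excitation 485 nm, emission 520 nm; read-out basis: Fluorescence-based percent inhibition, control- and blank-normalised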
PMI activator: increases human mannose-6-phosphate isomerase activity; P34949; purified human PMI, coupled resazurin fluorescence, 20 min; stronger effect = higher value; 1 = vehicle control, 0 substrate-free wells; activation factor at 20 µM; hit rate 0.005% among 190,000; AID 1214;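 active = activation factor of 2 or more at 20 µM, relative to plate controls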
PMI act satM6P: increases human PMI activity with near-saturating mannose 6-phosphate. P34949. coupled PMI enzyme assay, resazurin fluorescence, 20 min; stronger effect = higher value; 1 = untreated enzyme, 0 = substrate-free blank. activation factor at 20 µM. hit rate 0.34% among 190,000. AID 1216;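 active = activation factor of 2 or more at 20 µM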
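Test system: human phosphomannose isomerase with PGI, G6PDH, diaphorase coupling enzymes; amount: 15 ng/mL PMI; incubation: enzyme reaction with compound 20 min at room temperature; technique: resorufin fluorescence (Ex 544/Em 590 nm) from resazurin via diaphorase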
Lmaj promast 1uM: L. major promastigote growth inhibition, 1 uM repeat. inhibition, % at 1 µM. AID 1258. resazurin fluorescence, 48 h. shares compounds with L major viab. hit rate 13% among 1,100;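 active = inhibition above about 50% in both repeat tests, limit read from the data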
Large screens that a line does not name were inactive (follow-up assays come after a bar, where shown).

CCOC(=O)c1cccc(Nc2nc(-c3cccnc3)nc3ccccc23)c1	L major viab 92 (no result: Rad51 HR inh) | Lmaj promast 1uM inactive
Cc1noc(C)c1S(=O)(=O)NCCCN1CCN(Cc2ccccc2)CC1	L major viab 92 (no result: Rad51 HR inh) | Lmaj promast 1uM inactive
COc1ccccc1CO/N=C/c1cccn1-c1nccc(N(C)C)c1C#N	L major viab 71 | Lmaj promast 1uM inactive
CSCC[C@H](NC(=O)OC(C)(C)C)C(=O)N/N=C/c1ccc2nccnc2c1	none (no result: WT yeast gro inh, L major viab, PMI activator, PMI act satM6P)
CC(=O)N(C)c1ccc(NC(=O)COc2ccc(Br)cc2C)cc1	none
COc1ccc(C2CC(c3ccccc3)=NN2S(=O)(=O)c2ccccc2)cc1 (stereo not drawn)	none (no result: WT yeast gro inh, L major viab, Rad51 HR inh, PMI activator, PMI act satM6P)
O=C(CC1CCCCC1)N1CCC(c2nc(-c3ccc(S(=O)(=O)N4CCCC4)cc3)no2)CC1	L major viab 66 | Lmaj promast 1uM inactive
C=CCOc1ccc2ccccc2c1/C=N/O	L major viab 51 | Lmaj promast 1uM inactive
CC1=CC(C)(C)Nc2ccc(OC(=O)c3ccco3)cc21	L major viab 101 | Lmaj promast 1uM inactive
CCOC(=O)Cn1nc(C)cc1NC(=O)c1cccnc1	none
O=C(N/N=C/c1ccc(OC(F)F)cc1OC(F)F)c1cccc(S(=O)(=O)N2CCOCC2)c1	none
Cc1ccc(CN2CCN(Cc3ccccc3)C(CCO)C2)s1 (stereo not drawn)	none
CCCn1c(-c2ccc(OC)cc2)nc2ccccc21	L major viab 96 | Lmaj promast 1uM inactive
Nc1nnc(-c2ccc(Cl)c([N+](=O)[O-])c2)s1	none
COc1cccc(C(=O)N(Cc2ccc3c(c2)OCO3)Cc2nc3ccccc3c(=O)[nH]2)c1	L major viab 82 | Lmaj promast 1uM inactive
COc1ccc(-n2cc(-c3ccccc3)nc2SC)cc1	none
CCCCOc1ccc(C(=O)Nc2ccc(N3CCN(C(C)=O)CC3)cc2)cc1	none (no result: Rad51 HR inh)
Cc1ccc(S(=O)(=O)Nc2ccc(NC(=O)c3c(F)c(F)c(F)c(F)c3F)cc2)cc1	none
CCOc1ccccc1N1CC(C(=O)Nc2cccc(S(=O)(=O)N3CCCCC3)c2)CC1=O (stereo not drawn)	none
O=Cc1ccc(OC2OCCOC2Oc2ccc(C=O)cc2)cc1 (stereo not drawn)	L major viab 53 | Lmaj promast 1uM inactive
CC(C)c1ccccc1NC(=O)COC(=O)Cc1c[nH]c2ccccc12	L major viab 50 | Lmaj promast 1uM inactive
CC1(C)C(=O)OC(c2cccn2-c2ccc([N+](=O)[O-])cc2)C2(CCCCC2)C1=O (stereo not drawn)	none
CSc1nnc(Cc2sc(-c3ccccc3)nc2-c2ccccc2)o1	L major viab 93 (no result: Rad51 HR inh) | Lmaj promast 1uM inactive
NC(=O)N/N=C/c1ccc(N2CCOCC2)s1	L major viab 60 | Lmaj promast 1uM inactive
Cc1nc([N+](=O)[O-])nn1C12CC3CC(CC(Cl)(C3)C1)C2	L major viab 88 | Lmaj promast 1uM 53
CCCNC(=O)COc1nc2ccccc2nc1N1CCOCC1	none (no result: Rad51 HR inh)
CC1(C)CC2(CC(c3ccccc3F)c3cc(Cl)c(O)cc3O2)NC(=S)N1 (stereo not drawn)	L major viab 83 | Lmaj promast 1uM inactive
O=C(COc1ccc(Nc2ccccc2)cc1)OCC(=O)N1CCCCC1	none (no result: WT yeast gro inh, L major viab, PMI activator, PMI act satM6P)
COc1ccc(C2CCCN2C(=S)Nc2ccc(C)cc2Cl)cc1OC (stereo not drawn)	none
Cc1nn(C)c(C)c1/C=N/N=C1\CCC2C3CCc4cc(O)ccc4C3CCC12C (stereo not drawn)	L major viab 98 (no result: Rad51 HR inh) | Lmaj promast 1uM inactive
Cc1onc(-c2ccccc2Cl)c1-c1nc(-c2ccccn2)no1	L major viab 75 (no result: Rad51 HR inh) | Lmaj promast 1uM inactive
Cn1nc(C(C)(C)C)c([N+](=O)[O-])c1C(=O)Nc1cccc2ccccc12	none (no result: WT yeast gro inh, L major viab, PMI activator, PMI act satM6P)
Cc1occc1-c1nc(-c2ccccn2)no1	none
O=C1CC(c2ccc(Br)cc2)NC(c2ccc(Br)cc2)C1c1ccccc1 (stereo not drawn)	L major viab 90 (no result: Rad51 HR inh) | Lmaj promast 1uM inactive
COC(=O)C(Cc1cnc(Cl)s1)(C(=O)OC)c1ccc([N+](=O)[O-])cc1[N+](=O)[O-]	L major viab 63 | Lmaj promast 1uM inactive
C1=Nc2ccccc2CN1c1ccccc1	L major viab 85 | Lmaj promast 1uM inactive
CCc1cc2c(=O)c(-c3cscn3)coc2cc1OC	none (no result: m-calpain inh, WT yeast gro inh, L major viab, Rad51 HR inh)
Nc1ccc(Oc2ccc([N+](=O)[O-])cc2[N+](=O)[O-])cc1	L major viab 56 | Lmaj promast 1uM inactive

Screening data deposited in PubChem BioAssay by several laboratories.
